An excerpt weighted towards active compounds, which were near 2% of everything screened.
M5 antag: human M5 muscarinic receptor antagonists, primary screen, CHO cells, Fluo-8 calcium fluorescence; Muscarinic acetylcholine receptor M5 (Homo sapiens), P08912; CHO-hM5 cells, ACh EC80; inhibition, % at 3 µM; 360,000 compounds, 0.59% hits;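 active = inhibition above a per-plate cutoff, the mean of that plate's test compounds plus 3 SD, cut at about 27% in these data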;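 also: 0% = acetylcholine EC80 with DMSO and 100% = DMSO without agonist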
CHRM1 antagonist: human M1 muscarinic receptor antagonists, primary screen, CHO-K1 cells, Fluo-8 calcium fluorescence, 1536-well; 360,000 compounds, 1.3% hits; AID 588852, 2011; Muscarinic acetylcholine receptor M1 (Homo sapiens), P11229; inhibition, % at 3 µM; CHO-K1 hM1, ACh EC80 antagonist;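 active = percent inhibition above its own plate's cutoff, namely the mean of that plate's compound wells plus 3 SD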;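 also: peak over basal fluorescence ratio during 140 s after agonist addition; 0% = ACh EC80 plus DMSO and 100% = DMSO alone without agonist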
Target sequence (P11229 whole entry, looked up): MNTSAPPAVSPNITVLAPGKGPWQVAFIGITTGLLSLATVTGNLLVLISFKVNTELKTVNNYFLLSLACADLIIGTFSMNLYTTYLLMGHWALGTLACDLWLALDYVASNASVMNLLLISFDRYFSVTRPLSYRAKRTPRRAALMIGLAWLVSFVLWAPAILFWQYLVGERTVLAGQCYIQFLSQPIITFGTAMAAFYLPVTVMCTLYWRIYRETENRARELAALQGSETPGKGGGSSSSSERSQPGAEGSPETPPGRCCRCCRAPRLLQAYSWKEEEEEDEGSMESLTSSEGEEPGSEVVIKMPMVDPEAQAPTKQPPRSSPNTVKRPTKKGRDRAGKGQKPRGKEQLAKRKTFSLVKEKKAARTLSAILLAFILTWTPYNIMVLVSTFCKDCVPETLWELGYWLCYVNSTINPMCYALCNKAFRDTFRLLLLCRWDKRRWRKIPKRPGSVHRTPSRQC
CHRM1 agonist: human M1 muscarinic receptor agonists, primary screen, Fluo-8 calcium fluorescence, CHO-K1 cells, HTS | Muscarinic acetylcholine receptor M1 (Homo sapiens), P11229 | AID 588814, 2011 | 360,000 compounds, 0.33% hits | CHO-K1 hM1, agonist mode; 0% DMSO, 100% acetylcholine EC100 | activation, % at 3 µM;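 active = activation above the run's mean compound activation plus 3 SD, cut at about 16% in these data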;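 also: peak over basal fluorescence ratio within a 140 s kinetic read after compound addition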
M5 ag: human M5 muscarinic receptor agonists, primary screen, CHO-K1 cells, Fluo-8 calcium fluorescence | CHO-K1 hM5 cells; 0% DMSO wells, 100% maximal acetylcholine response | activation, % at 3 µM | 360,000 compounds, 0.19% hits | Muscarinic acetylcholine receptor M5 (Homo sapiens), P08912;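 active = activation above the run's mean over test compounds plus 3 SD, cut at about 23% in these data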;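 also: signal is peak over basal fluorescence ratio across the kinetic read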
CHRM5 PAM: human M5 muscarinic receptor positive allosteric modulators, primary screen, CHO-K1 cells, Fluo-8 calcium fluorescence; CHO-K1 hM5, ACh EC20 PAM; 0% = ACh EC20, 100% = ACh EC100; activation, % at 3 µM; 360,000 compounds, 0.3% hits;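 active = activation above the run cutoff, the mean activation of all test compounds plus 3 SD, cut at about 18% in these data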
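Measured by: Fluo-8 calcium fluorescence; material: human M5 receptor in CHO-K1 cells; schedule: Post-acetylcholine fluorescence recording 140 s; benchmarks: low control EC20 acetylcholine (0%), high control EC100 acetylcholine (100%); read-out: Max/basal fluorescence ratio as % of EC20–EC100 ACh window; compound: single dose, 3 µM nominal final test concentration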
CHRM1 PAM: human M1 muscarinic receptor positive allosteric modulators, primary screen, CHO-K1 cells, Fluo-8 calcium fluorescence, 1536-well; Muscarinic acetylcholine receptor M1 (Homo sapiens), P11229; CHO-K1 hM1, ACh EC20; 0% = ACh EC20, 100% = maximal ACh; activation, % at 3 µM; 360,000 compounds, 0.088% hits; AID 588819, 2011; in the data active = activation above about 19%, passing the limit was not always enough
Numbers without * were called inactive; · = not tested or not shown.

SMILES	M5 antag	CHRM1 antagonist	CHRM1 agonist	M5 ag	CHRM5 PAM	CHRM1 PAM
COc1ccccc1C(CNC(=O)c1ccc(NS(=O)(=O)c2ccc(F)c(C)c2)cc1)N1CCCC1 (stereo not given)	8	22	-6	-9	-19	-13
C=CCN1C=CC(=CC=C(C#N)C#N)C=C1	20	25	9	28*	-23	-8
CCCCOc1ccc(Br)cc1/C(C)=N/NC1=NCCN1	17	73*	-4	-5	-18	-22
Cc1nc(N)c(Cc2ccc(Cl)cc2Cl)c(N)n1	28*	32	1	2	-17	-27
NC(c1ccccc1)c1csc(Nc2cc(Oc3ccccc3)ncn2)n1 (stereo not given)	14	60*	-6	-1	-18	-30
CCc1ccc(OCc2nnc(SCCN3CCOCC3)n2CC)cc1	1	63*	-6	-3	1	-23
CCc1nnc(NC(=O)CSc2nncc(=O)n2N)s1	-21	-20	1	0	24*	19
Cc1ccc(-c2cc(C(=O)Nc3cnn(C45CC6CC(CC(C6)C4)C5)c3)no2)cc1	-3	-3	5	2	4	12
CN1CCN(C(=O)N(c2ccccc2)c2ccccc2)CC1	1	24	-8	-20	-2	-14
COc1cccc(S(=O)(=O)Nc2cccc(C(=O)N3CCCC3)c2)c1	5	5	-2	-3	-1	5
COc1cccc(C=Cc2nccc3ccccc23)c1OC	17	2	-4	-6	-1	-4
Cc1c(NC(=O)c2ccc(-c3ccc([N+](=O)[O-])cc3Cl)o2)c(=O)n(-c2ccccc2)n1C	-6	-10	-9	3	2	15
O=S1(=O)N[C@H](Cc2ccccc2)COc2cc(N3CCN(Cc4ccccc4F)CC3)ccc21	2	·	·	-2	-3	·
COC(=O)[C@@]1(Cc2ccc(OC)cc2)[C@@H]2C(=CC(=O)[C@H]2CC(=O)C(=O)N2CCCC2)CN1C(=O)c1ccccc1	-9	2	-4	0	19*	8
CC(C)N(CC#CC(O)(c1ccccc1)c1ccccc1)CCO	42*	84*	-8	-10	-19	-25
COC(=O)c1ccc(N)nc1	-2	-2	22*	12	0	-1
Cc1ccc(S(=O)(=O)N2C[C@H]3[C@H]4C(=O)N(c5ccccc5)C(=O)[C@H]4C[C@H](OC(=O)NCC4CCCCC4)[C@@]3(O)C2)cc1	14	7	-6	-1	-1	-5
O=C(c1ccco1)N(Cc1cccnc1)C(c1ccccc1)c1nc2ccccc2[nH]1 (stereo not given)	-2	-13	-11	-4	2	3
CCS(=O)(=O)N1Cc2cc(C(=O)NCC3CC3)nc(-c3cccc(-c4cccnc4)c3)c2[C@@H]1CCO	2	·	·	3	4	·
O=C(NC(c1ccc(Cl)cc1)c1cnccn1)C1CCN(Cc2cccc(C(F)(F)F)c2)CC1 (stereo not given)	3	-5	-7	-1	-3	-1
COc1ccc(C2/C(=C(/O)c3ccc4c(c3)CC(C)O4)C(=O)C(=O)N2CCCN2CCOCC2)cc1 (stereo not given)	-22	-21	0	0	20*	11
C=CCOc1ccccc1CN1CCCC(CCC(=O)N(C)CCc2ccccn2)C1 (stereo not given)	-7	9	-14	-10	2	-18
COc1ccc(O)c(C(=O)c2coc(=N)c(C(=O)Nc3ccc(SC(F)F)cc3)c2)c1	28*	30	0	8	-33	-13
c1ccc(C2[C@H]3CN(CC4CCCCC4)[C@H](c4ccccc4)C34CC2(c2cccnc2)C4)cc1 (stereo not given in full)	16	74*	-13	-13	-32	-37
CCc1ccccc1OCCCN1CCCC1	17	-13	-10	-26	-17	0
SMILES	M5 antag	CHRM1 antagonist	CHRM1 agonist	M5 ag	CHRM5 PAM	CHRM1 PAM
CC(=O)N(CCCCl)C(C#N)c1ccccc1 (stereo not given)	2	25	51*	20	-10	-32
O=C(NC1CC1)C1CCN(C2CCN(C(=O)/C=C/c3cccc(F)c3F)CC2)CC1	5	-2	-2	-5	3	0
CCCCCC1CC(=O)NC1(C(=O)OCC)C(=O)OCC (stereo not given)	17	40*	-1	2	-22	-23
Cc1nc2nc(C)c(CCC(=O)NC(C)c3ccc4c(c3)OCCO4)c(C)n2n1 (stereo not given)	24	68*	-6	-3	-4	-10
CCOC(=O)c1[nH]c2ccc(Br)cc2c1NC(=O)CNC	14	5	-6	-11	-8	0
CN(C)CCCCOc1ccccc1-c1ccccc1	9	18*	-6	-7	-12	-20
O=C(CSc1ccc2nnc(-c3cccnc3)n2n1)NCc1ccc2c(c1)OCO2	3	64*	-10	-1	-7	-27
C=CCN1C(=O)c2ccccc2Sc2ccc(C(=O)N3CCN(C)CC3)cc21	0	3	-6	-1	0	0
O=C(CN1C(=O)S/C(=C\C=C\c2ccccc2)C1=O)Nc1ccccc1C(=O)O	9	-17	-4	1	-1	10
COc1cc(C(=S)N2CCCCC2)ccc1OCC(=O)N1CCCC1	3	13	-2	-1	1	-2
CCOC(=O)c1ccc(NC(=S)NC2CC(C)(C)NC(C)(C)C2)cc1	-3	3	42*	-2	3	-16
O=C(CC[C@H]1O[C@@H](n2cnc3c(NC(=O)c4ccccc4)ncnc32)[C@H](O)[C@@H]1O)NCc1ccccn1	-7	-28	-3	1	3	4
Clc1ccc(C(c2ccccc2)N2CCN(c3ccccn3)CC2)cc1 (stereo not given)	5	9	-4	-4	-5	-6
CC1CCC2(CC1)NC(=O)N(CC(=O)NCc1ccc3c(c1)OCO3)C2=O (stereo not given)	31*	7	-5	-9	-14	0
Cc1ccccc1/C=C/C(=O)NCC(=O)N1CCC(N(C)C2CCCCC2C)CC1 (stereo not given)	-3	27*	-10	-2	3	-24
CC(=O)Nc1ccc(S(=O)(=O)NCCC(=O)OCC(=O)c2cccc(Br)c2)cc1	-10	5	2	1	-10	-5
c1ccc(CCn2cnc3ccccc32)cc1	-4	-11	-3	-5	3	7
O=C(c1c[nH]c(C(=O)C(Cl)(Cl)Cl)c1)c1ccc(F)cc1Cl	6	0	-6	0	4	7
Cc1cccc2cc(CN(CCN(C)C)C(=S)Nc3ccccc3)c(=O)[nH]c12	-8	-8	-8	11	24*	8
